Nine molecules from ChEMBL document CHEMBL1153730, “Bioactive constituents of the stem bark of Beilschmiedia zenkeri” (J Nat Prod, 2009) can be followed below.

pIC50: −log10 of the molar value. In brackets after ≈: the same amount, converted by molar mass. Activity calls are given as the source filed them. The calls are words filed in the database; no cut-off is given here.

The test system of assay [1] is Pseudomonas agarici. Kind of assay: Antibacterial activity against Pseudomonas agarici by agar well diffusion method. It counts as functional. The gist of the method:
(§1)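 Agar well diffusion on pure compounds, with the value reported as MIC. Ampicillin was the positive control for B. subtilis and gentamicin for P. agarici.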
Background: In agar diffusion tests the substance spreads into inoculated agar from a disc or well.

The subject of assay [2] is Bacillus subtilis. Kind of assay: Antibacterial activity against Bacillus subtilis by agar well diffusion method. Type of assay: functional. The essentials:
as §1

The subject of assay [3] is Streptococcus minor. Kind of assay: Antibacterial activity against Streptococcus minor by agar well diffusion method. It counts as functional. The essentials: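 Agar well diffusion run on extracts and pure compounds, following earlier reports. Ampicillin served as the positive control for this strain. Activity was reported as MIC (µM).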
Assay [4] deals with Plasmodium falciparum. The assay is described as follows: Antiplasmodial activity against chloroquine-resistant Plasmodium falciparum W2 rings after 48 hrs by FACS analysis. Type of assay: functional, organism-based. To be noted: W2, 48 h.

A word on the pIC50: it is the IC50 on a negative log10 scale, so that one unit is a factor of ten. Low readings indicate a large IC50, high ones a small IC50. What is called MIC is the lowest concentration found to suppress growth. Low readings indicate greater potency, high ones weaker potency.

Take `C=C(C)[C@@H]1CC[C@]2(C(=O)O)CC[C@]3(C)[C@H](CC[C@@H]4[C@@]5(C)CC[C@H](O)C(C)(C)[C@@H]5CC[C@]43C)[C@@H]12` [BETULINIC ACID]: the result in assay [1], in assay [2] and in assay [3] was inactive. Further, the pIC50 in assay [4] is 5.28.

For the molecule `COc1cc2c(c(OC)c1OC)[C@H](O[C@@H]1C[C@@H](c3ccccc3)Oc3cc(OC)c(OC)c(OC)c31)C[C@@H](c1ccccc1)O2`, the result in assay [1], in assay [2] and in assay [3] was inactive.

Turning to `COc1cc2c(c(O)c1OC)[C@H](O[C@@H]1C[C@@H](c3ccccc3)Oc3cc(OC)c(OC)c(OC)c31)C[C@@H](c1ccccc1)O2` [BEILSCHMIEFLAVONOID B], the result in assay [1] and in assay [2] was inactive. In addition, the MIC in assay [3] worked out at 198 µM (≈ 119 µg/mL).

In the case of `COc1cc2c(c(OC)c1OC)[C@H](OC)C[C@@H](c1ccccc1)O2`, the result in assay [1], in assay [2] and in assay [3] was inactive.

For the molecule `COc1cc(O)c2c(c1OC)OC(c1ccccc1)CC2=O` (stereo not given), the outcome in assay [1], in assay [2] and in assay [3] was inactive. Moreover, in assay [4], the negative logarithm of the IC50 (pIC50) was 5.03.

As to `O=C(/C=C/c1ccccc1)NCCc1ccc2c(c1)OCO2`, the result in assay [1], in assay [2] and in assay [3] was inactive.

As to `CC(C)CNC(=O)/C=C/C=C/CCCCCC/C=C/c1ccc2c(c1)OCO2` [GUINEENSINE], the results for the MIC in assay [1] and in assay [2] were 81.5 µM (≈ 31.3 µg/mL) and 163 µM (≈ 62.5 µg/mL), respectively. For the same molecule, the result in assay [3] was inactive. The molecule further showed a pIC50 in assay [4] of 5.43.

`COc1cc2c(c(OC)c1OC)[C@H](O)C[C@@H](c1ccccc1)O2`: the outcome in assay [1], in assay [2] and in assay [3] was inactive.

As for `CCCCCCCCCCCCCCC(=O)OC[C@@H](O)CO`, the result in assay [1], in assay [2] and in assay [3] was inactive.
